From ChEMBL document CHEMBL1126640, “Inhibition studies of some serine and thiol proteinases by new leupeptin analogues” (J Med Chem, 1993)
Where a SMILES comes first, the peptide text is derived from it.

Assays:
Plasma kallikrein [1] = molecular target: T1, Plasma kallikrein (Homo sapiens, UniProt P03952); experiment: Inhibition of kallikrein with benzoyl-L-arginine ethyl ester as substrate
Cathepsin B [2] = molecular target: T2, Cathepsin B (Bos taurus, UniProt P07688); experiment: Inhibition of cathepsin B with Cbz-L-lysine-p-nitrophenyl ester; Not significantly active
In short: (§1)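 Bovine spleen cathepsin B stock (0.163 mg/mL) in 0.10 M sodium phosphate pH 6.0 with 0.10 mg/mL DTT. Diluted in 0.10 M phosphate pH 6.0, preincubated ± inhibitor 2.5 min at 30 °C. Started with Nα-Cbz-L-lysine p-nitrophenyl ester (0.0024 M stock); A405 change over 1 min. IC50 from % inhibition vs log[inhibitor], ≥4 concentrations in ≥3 repeats. NA means ≤25% activity loss at 100 µM or more.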

Prothrombin [3] = molecular target: T3, Prothrombin (Bos taurus, UniProt P00735); experiment: Inhibition of thrombin with benzoyl-Phe-Val-arginine- p-nitroanilide as substrate
In short: (§2)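 Bovine plasma thrombin (19.7 NIH units/mL stock) in 0.01 M Tris pH 8.0, preincubated ± inhibitor 2.5 min at 37 °C. Benzoyl-Phe-Val-Arg p-nitroanilide (0.0005 M stock in 6.8% DMSO/buffer) initiated; A405 change over 1 min. Percent inhibition at ≥4 concentrations (≥3 repeats) plotted against log concentration for IC50.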

Plasminogen [4] = molecular target: T4, Plasminogen (Bos taurus, UniProt P06868); experiment: Inhibition of plasmin with Val-L-Leu-L-lysine-p-nitroanilide as substrate
In short: (§3)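 Bovine plasma plasmin (6.24 mg/mL stock) in 0.45 M Tris pH 8.0 with 0.011 M NaCl, preincubated ± inhibitor 2.5 min at 37 °C. Reaction started with D-Val-L-Leu-L-Lys p-nitroanilide (0.0031 M stock); A405 change over 1 min. IC50 read from % inhibition vs log[inhibitor], ≥4 concentrations, each ≥3 times. NA: ≥100 µM lowers activity ≤25%.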

Serine protease 1 [5] = molecular target: T5, Serine protease 1 (Bos taurus, UniProt P00760); experiment: Inhibition of trypsin with benzoyl-L-arginine ethyl ester as substrate; […]
T5 sequence (P00760 whole entry): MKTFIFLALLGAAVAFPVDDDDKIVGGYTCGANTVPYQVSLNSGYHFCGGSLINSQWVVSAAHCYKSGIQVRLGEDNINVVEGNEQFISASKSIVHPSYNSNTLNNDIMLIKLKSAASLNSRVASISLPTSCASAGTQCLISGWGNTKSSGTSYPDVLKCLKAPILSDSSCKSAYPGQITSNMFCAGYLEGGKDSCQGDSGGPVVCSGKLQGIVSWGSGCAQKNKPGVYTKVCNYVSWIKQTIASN

Prothrombin [6] = molecular target: T3, Prothrombin; experiment: Inhibition of thrombin with benzoyl-Phe-Val-arginine- p-nitroanilide as substrate; Not significantly active; in short: as §2
Plasma kallikrein [7] = molecular target: T1, Plasma kallikrein; experiment: Inhibition of kallikrein with benzoyl-L-arginine ethyl ester as substrate; Not significantly active
Cathepsin B [8] = molecular target: T2, Cathepsin B; experiment: Inhibition of cathepsin B with Cbz-L-lysine-p-nitrophenyl ester as substrate; in short: as §1
Serine protease 1 [9] = molecular target: T5, Serine protease 1; experiment: Inhibition of trypsin with benzoyl-L-arginine ethyl ester as substrate
Plasminogen [10] = molecular target: T4, Plasminogen; experiment: Inhibition of plasmin with Val-L-Leu-L-lysine-p-nitroanilide; Not significantly active; in short: as §3

T1 sequence (P03952 20-390 limits assumed): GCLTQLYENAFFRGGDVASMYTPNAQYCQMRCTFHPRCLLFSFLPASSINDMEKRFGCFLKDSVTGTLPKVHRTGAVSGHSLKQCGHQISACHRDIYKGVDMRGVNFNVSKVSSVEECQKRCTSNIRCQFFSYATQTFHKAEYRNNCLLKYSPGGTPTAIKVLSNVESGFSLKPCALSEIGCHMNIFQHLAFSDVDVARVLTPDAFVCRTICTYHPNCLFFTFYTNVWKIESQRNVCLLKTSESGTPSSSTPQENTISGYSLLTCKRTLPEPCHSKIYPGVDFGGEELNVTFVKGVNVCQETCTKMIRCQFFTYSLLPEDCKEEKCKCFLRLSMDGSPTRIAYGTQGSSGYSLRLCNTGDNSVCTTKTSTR
T1 sequence (P03952 391-638 limits assumed): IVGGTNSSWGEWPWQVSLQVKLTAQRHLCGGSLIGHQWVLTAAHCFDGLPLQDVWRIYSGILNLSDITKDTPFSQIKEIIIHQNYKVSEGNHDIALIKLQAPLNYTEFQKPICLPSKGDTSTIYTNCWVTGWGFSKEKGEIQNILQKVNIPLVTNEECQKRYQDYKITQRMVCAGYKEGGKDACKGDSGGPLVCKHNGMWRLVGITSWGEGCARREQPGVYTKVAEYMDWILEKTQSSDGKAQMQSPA
T4 sequence (P06868 104-583 limits assumed): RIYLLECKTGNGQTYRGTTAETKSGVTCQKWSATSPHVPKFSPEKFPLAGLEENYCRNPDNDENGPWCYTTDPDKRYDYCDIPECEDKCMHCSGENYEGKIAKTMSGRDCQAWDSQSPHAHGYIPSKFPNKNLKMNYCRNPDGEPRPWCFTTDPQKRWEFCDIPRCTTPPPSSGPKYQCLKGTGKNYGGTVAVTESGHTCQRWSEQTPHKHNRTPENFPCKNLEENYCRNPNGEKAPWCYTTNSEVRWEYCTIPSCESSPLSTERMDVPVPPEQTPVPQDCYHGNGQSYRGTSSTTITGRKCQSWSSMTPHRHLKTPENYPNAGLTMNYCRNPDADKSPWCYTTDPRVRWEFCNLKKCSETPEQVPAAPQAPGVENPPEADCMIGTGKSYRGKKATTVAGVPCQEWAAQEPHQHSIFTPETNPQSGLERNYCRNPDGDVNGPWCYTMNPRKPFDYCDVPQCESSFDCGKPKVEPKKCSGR
T4 sequence (P06868 584-812 limits assumed): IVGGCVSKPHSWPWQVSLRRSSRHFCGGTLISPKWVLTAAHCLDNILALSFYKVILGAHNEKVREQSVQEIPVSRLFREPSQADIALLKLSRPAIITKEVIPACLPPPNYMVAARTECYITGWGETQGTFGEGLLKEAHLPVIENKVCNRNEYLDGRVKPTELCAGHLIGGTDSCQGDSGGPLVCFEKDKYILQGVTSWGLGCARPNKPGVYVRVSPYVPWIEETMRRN

SMILES | IC50 (Plasma kallikrein [1]) | IC50 (Cathepsin B [2]) | IC50 (Prothrombin [3]) | IC50 (Plasminogen [4]) | IC50 (Serine protease 1 [5]) | IC50 (Prothrombin [6]) | IC50 (Plasma kallikrein [7]) | IC50 (Cathepsin B [8]) | IC50 (Serine protease 1 [9]) | IC50 (Plasminogen [10])
CC[C@H](C)[C@H](NC(C)=O)C(=O)N[C@@H](CC(C)C)C(=O)N[C@H](C=O)CCCN=C(N)N (Ac-Ile-Leu-Arg-aldehyde) | 54 µM | Not Active | 94 µM | 67 µM | Not Active |  |  |  |  | 
CC[C@H](C)[C@H](NC(C)=O)C(=O)N[C@@H](CC(C)C)C(=O)N[C@H](C=O)CCCCN (Ac-Ile-Leu-Lys-aldehyde) |  |  |  | 17 µM | Not Active | Not Active | Not Active | 2 µM |  | 
CC(=O)N[C@@H](CC(C)C)C(=O)N[C@@H](Cc1ccc(O)cc1)C(=O)N[C@H](C=O)CCCN=C(N)N (Ac-Leu-Tyr-Arg-aldehyde) | 25 µM |  | 66 µM | 5.6 µM | Not Active |  |  | 1.6 µM |  | 
CC(=O)N[C@@H](CC(C)C)C(=O)N[C@H](C(=O)N[C@H](C=O)CCCN=C(N)N)C(C)C (Ac-Leu-Val-Arg-aldehyde) | 16 µM |  |  |  | Not Active | Not Active |  | 130 µM |  | Not Active
CC(=O)N[C@@H](CC(C)C)C(=O)N[C@H](C(=O)N[C@H](C=O)CCCCN)C(C)C (Ac-Leu-Val-Lys-aldehyde) |  |  | 140 µM | 13 µM |  |  | Not Active | 0.004 µM | 45 µM | 
CC(=O)N[C@@H](Cc1ccccc1)C(=O)N[C@@H](CC(C)C)C(=O)N[C@H](C=O)CCCCN (Ac-Phe-Leu-Lys-aldehyde) |  |  |  |  | Not Active | Not Active | Not Active | 18 µM |  | Not Active
CC(=O)N[C@@H](Cc1ccc(O)cc1)C(=O)N[C@@H](CC(C)C)C(=O)N[C@H](C=O)CCCN=C(N)N (Ac-Tyr-Leu-Arg-aldehyde) | 26 µM |  | 35 µM | 78 µM | Not Active |  |  | 22 µM |  | 
CC(=O)N[C@H](C(=O)N[C@@H](CC(C)C)C(=O)N[C@H](C=O)CCCN=C(N)N)C(C)C (Ac-Val-Leu-Arg-aldehyde) | 19 µM |  | 170 µM | 65 µM |  |  |  | 100 µM | 130 µM | 
CC(=O)N[C@H](C(=O)N[C@@H](CC(C)C)C(=O)N[C@H](C=O)CCCCN)C(C)C (Ac-Val-Leu-Lys-aldehyde) |  |  |  |  | Not Active | Not Active | Not Active | 28 µM |  | Not Active

Now from value to molecule:

IC50 (Plasma kallikrein [1]) | IC50 (Cathepsin B [2]) | IC50 (Prothrombin [3]) | IC50 (Plasminogen [4]) | IC50 (Serine protease 1 [5]) | IC50 (Prothrombin [6]) | IC50 (Plasma kallikrein [7]) | IC50 (Cathepsin B [8]) | IC50 (Serine protease 1 [9]) | IC50 (Plasminogen [10]) | SMILES
35 µM |  | 18 µM | 11 µM |  |  |  | 0.15 µM | 9.1 µM |  | CC[C@H](C)[C@H](NC(=O)[C@H](CC(C)C)NC(C)=O)C(=O)N[C@H](C=O)CCCN=C(N)N (Ac-Leu-Ile-Arg-aldehyde)
 |  |  | 18 µM | Not Active | Not Active | Not Active | 0.13 µM |  |  | CC(=O)N[C@@H](CC(C)C)C(=O)N[C@@H](CC(C)C)C(=O)N[C@H](C=O)CCCCN (Ac-Leu-Leu-Lys-aldehyde)
41 µM |  | 8.2 µM | 3.6 µM | Not Active |  |  | 1.1 µM |  |  | CC(=O)N[C@@H](CC(C)C)C(=O)N[C@@H](Cc1ccccc1)C(=O)N[C@H](C=O)CCCN=C(N)N (Ac-Leu-Phe-Arg-aldehyde)
 |  |  |  | Not Active | Not Active | Not Active | 0.1 µM |  | Not Active | CC(=O)N[C@@H](CC(C)C)C(=O)N[C@@H](Cc1ccccc1)C(=O)N[C@H](C=O)CCCCN (Ac-Leu-Phe-Lys-aldehyde)
16 µM |  | 71 µM | 7.7 µM |  |  |  | 1.5 µM | 37 µM |  | CC(=O)N[C@@H](Cc1ccccc1)C(=O)N[C@@H](CC(C)C)C(=O)N[C@H](C=O)CCCN=C(N)N (Ac-Phe-Leu-Arg-aldehyde)
28 µM |  | 1.8 µM | 2.2 µM |  |  |  | 0.039 µM | 12 µM |  | CC(=O)N[C@@H](Cc1ccccc1)C(=O)N[C@H](C(=O)N[C@H](C=O)CCCN=C(N)N)C(C)C (Ac-Phe-Val-Arg-aldehyde)
40 µM |  | 12 µM | 3.7 µM |  |  |  | 0.31 µM | 8.1 µM |  | CC(=O)N[C@@H](CC(C)C)C(=O)N[C@@H](CC(C)C)C(=O)N[C@H](C=O)CCCNC(=N)N [LEUPEPTIN]
